In brackets after ≈: the same amount, converted by molar mass. Several values for one entry are separate records, joined by “and”; a condition that tells them apart may be missing. Equal entries are not always repeated.
Tests used:
Equilibrium solubility = format: physicochemical; settings: for solubility at 24 h: thermodynamic from solid
[1] = Partition coefficients by shake-flask method; format: physicochemical
How it was run: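 Shake-flask method per OECD guidelines. n-Octanol and ultrapure water were mutually saturated by 24 h in a thermostat shaker, then 72 h standing. After partitioning, phases were centrifuged to separate completely, and drug in each phase was measured by HPLC to give logP. For logD7.4, 0.01 M PBS pH 7.4 replaced water, with otherwise identical steps.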

Solution stability assay = format: physicochemical; settings: 37 °C
[2] = 24 h kinetic saturation solubilities; format: physicochemical
[3] = Gastrointestinal tract parallel artificial membrane permeability assay; format: in vitro ADME; settings: PAMPA
How it was run: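 Donor solutions were made in Tris buffer pH 6.5 at several drug concentrations starting from 150 μg ml−1. The acceptor-well hydrophobic filter (0.45 μm) was coated with 2% soybean L-α-phosphatidylcholine in n-dodecane, and the acceptor held Tris buffer pH 7.4. The sandwich was incubated 16 h at room temperature. Receiver solution was quantified by HPLC, n = 6. Papp (cm s−1) was calculated from a published equation.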

Cytotoxicity test = format: cell-based; settings: human, Caco-2 cells
How it was run: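 Caco-2 cells were grown in DMEM with 10% FBS and 1% penicillin/streptomycin at 37 °C in 5% CO2. Cells were seeded at 4 × 10^3 per well and left 16 h. Test compounds were dissolved in DMSO and serially diluted in DMEM, then applied for 24 h. CCK-8 was added for 3 h and absorbance read at 450 nm. IC50 was derived from a concentration–survival plot, mean ± SD of triplicates.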

**Q.** Which solubility at 24 h (Equilibrium solubility; FaSSIF, 37 °C, pH 6.5, fassif) does the source give for `Cc1ccc(S(=O)(=O)NC(=O)NN2CC3CCCC3C2)cc1` (stereo not drawn) [GLI, Gliclazide] here?
**A.** Its solubility at 24 h is 196 ± 3.32 µg/mL (≈ 606 µM).

**Q.** And the solubility at 24 h (Equilibrium solubility; FeSSIF, 37 °C, pH 5, fessif)?
**A.** The solubility at 24 h was 30.1 ± 1.07 µg/mL (≈ 93.2 µM).

**Q.** What about the solubility at 24 h (Equilibrium solubility; Milli-Q water, 37 °C, water) of the same compound?
**A.** Its solubility at 24 h is 43.5 ± 1.67 µg/mL (≈ 135 µM).

**Q.** And the solubility at 24 h (Equilibrium solubility; PBS 7.4, 37 °C, pH 7.4, aqueous buffer)?
**A.** Its solubility at 24 h is 1590 ± 103 µg/mL (≈ 4910 µM).

**Q.** What about the solubility at 24 h (Equilibrium solubility; SIF, 37 °C, pH 6.8, fassgf or other biorelevant) of the same compound?
**A.** Its solubility at 24 h is 584 ± 23 µg/mL (≈ 1810 µM).

**Q.** What about the solubility thermodynamic at 24 h (Equilibrium solubility; Tris buffer pH 6.5, pH 6.5) of the same compound?
**A.** Its solubility thermodynamic at 24 h is 178 µg/mL (≈ 550 µM).

**Q.** What about the solubility at 24 h (Equilibrium solubility; blank FaSSIF, 37 °C, pH 6.5, aqueous buffer) of the same compound?
**A.** The solubility at 24 h was 190.6 ± 0.63 µg/mL (≈ 589 µM).

**Q.** And the solubility at 24 h (Equilibrium solubility; blank FeSSIF, 37 °C, pH 5, aqueous buffer)?
**A.** The solubility at 24 h was 28.7 ± 0.99 µg/mL (≈ 88.7 µM).

**Q.** What about the logD ([1]; n-octanol/PBS 7.4, pH 7.4) of the same compound?
**A.** Its logD is 0.45 ± 0.01.

**Q.** And the logP ([1]; n-octanol/water)?
**A.** Its logP is 1.71 ± 0.03.

**Q.** What about the “Solution stability in SIF” value (Solution stability assay; SIF, whole experiment period (24 h)) of the same compound?
**A.** The value was “relatively stable”.

**Q.** What about the “Initial content remained at 24 h” value (Solution stability assay; pH 7.4 buffer (PBS 7.4), 20 μg ml^−1 GLI, 24 h) of the same compound?
**A.** The value was “zero”.

**Q.** And the solubility kinetic at 12 h ([2]; Milli-Q water)?
**A.** Its solubility kinetic at 12 h is 40.3 µg/mL (≈ 125 µM).

**Q.** What about the “Time within which peak concentration was achieved” value ([2]; PBS 7.4, SIF and FaSSIF) of the same compound?
**A.** Its value is ≤ 6 h.

**Q.** And the “Time of peak concentration” value ([2]; water)?
**A.** Its value is 4 h.

**Q.** What about the Papp at 16 h, 150 μg ml^−1 [3] of the same compound?
**A.** The Papp at 16 h, 150 μg ml^−1 was 2.46 ×10⁻⁶ cm/s.

**Q.** What about the IC50 at 24 h (Cytotoxicity test) of the same compound?
**A.** Its IC50 at 24 h is 20.8 ± 1.11 mM.

**Q.** What does the source list for “Gliclazide tributyl(tetradecyl)phosphonium ionic liquid [[P6,6,6,14][GLI]]”?
**A.** Solubility, FaSSIF (Equilibrium solubility; FaSSIF (pH 6.5), 37 °C, as GLI, n = 3, mean ± SD): 34.53 ± 2.79 µg/mL; Solubility, PBS 7.4 (Equilibrium solubility; PBS pH 7.4, 37 °C, as GLI, n = 3, mean ± SD): 301.87 ± 6.82 µg/mL; Solubility, SIF (Equilibrium solubility; SIF (pH 6.8), 37 °C, as GLI, n = 3, mean ± SD): 102.43 ± 11.54 µg/mL; Solubility, Blank FaSSIF (Equilibrium solubility; blank FaSSIF, 37 °C, as GLI, n = 3, mean ± SD): 32.14 ± 1.56 µg/mL; Solubility, Water (Equilibrium solubility; water, 37 °C, 24 h, as GLI, n = 3, mean ± SD): 1.5 µg/mL and 1.51 ± 0.13 µg/mL; log D7.4 ([1]; n-octanol/PBS 7.4, 37 °C): 0.69 ± 0.02; log P ([1]; n-octanol/water, 37 °C): 2.72 ± 0.24

Source: paper PMC8978969 (RSC Advances, 2022)
